Reference: ChEMBL document CHEMBL4680065, “Pharmacophore-based screening of diamidine small molecule inhibitors for protein arginine methyltransferases” (RSC Med Chem, 2021)

Key:
[1] = target: Protein arginine N-methyltransferase 1 (Homo sapiens, UniProt Q99873); test: Inhibition of recombinant human His-tagged PRMT1 expressed in Escherichia coli BL21 (DE3) using biotin-labeled histone H4-20 as substrate incubated for 8 mins in presence of [3H]-SAM cofactor by scintillation proximity assay
[2] = target: Protein arginine N-methyltransferase 3 (Homo sapiens, UniProt O60678); test: Inhibition of recombinant human His-tagged PRMT3 expressed in Escherichia coli BL21 (DE3) using biotin-labeled SMD1 as substrate incubated for 10 mins in presence of [3H]-SAM cofactor by scintillation proximity assay
Protein arginine N-methyltransferase 3, sequence (O60678 whole entry): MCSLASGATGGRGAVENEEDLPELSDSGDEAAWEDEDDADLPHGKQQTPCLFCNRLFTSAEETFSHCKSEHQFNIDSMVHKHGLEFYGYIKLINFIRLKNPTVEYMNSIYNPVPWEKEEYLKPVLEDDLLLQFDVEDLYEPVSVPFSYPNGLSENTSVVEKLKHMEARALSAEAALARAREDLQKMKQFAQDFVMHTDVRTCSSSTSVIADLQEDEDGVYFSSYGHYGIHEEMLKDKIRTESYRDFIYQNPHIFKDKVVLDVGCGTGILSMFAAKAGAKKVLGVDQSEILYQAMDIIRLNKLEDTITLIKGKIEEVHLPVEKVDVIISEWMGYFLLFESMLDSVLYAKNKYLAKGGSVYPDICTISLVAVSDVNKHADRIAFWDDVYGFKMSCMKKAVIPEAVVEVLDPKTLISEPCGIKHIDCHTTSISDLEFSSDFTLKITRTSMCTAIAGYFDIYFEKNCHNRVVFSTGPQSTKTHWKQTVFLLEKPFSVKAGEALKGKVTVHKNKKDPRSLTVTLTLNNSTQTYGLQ
Summary of the method: (§1)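 The inhibitor was serially diluted and added to the enzyme, [3H]-SAM and substrate mixture, and methylated substrate was quantified by scintillation proximity assay. Reactions were held at initial rate, with yield under 10% and substrate near Km. PRMT3, PRMT8 and G9a were His-tagged human proteins, and PRMT7 was GST-tagged, all expressed in E. coli and affinity-purified.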

[3] = target: T1, Histone-arginine methyltransferase CARM1 (Homo sapiens, UniProt Q86X55); test: Inhibition of recombinant GST-tagged CARM1 (unknown origin) expressed in Escherichia coli using […] incubated for 120 mins in presence of [3H]-SAM cofactor by radioactive filter plate assay
T1 sequence (Q86X55 whole entry): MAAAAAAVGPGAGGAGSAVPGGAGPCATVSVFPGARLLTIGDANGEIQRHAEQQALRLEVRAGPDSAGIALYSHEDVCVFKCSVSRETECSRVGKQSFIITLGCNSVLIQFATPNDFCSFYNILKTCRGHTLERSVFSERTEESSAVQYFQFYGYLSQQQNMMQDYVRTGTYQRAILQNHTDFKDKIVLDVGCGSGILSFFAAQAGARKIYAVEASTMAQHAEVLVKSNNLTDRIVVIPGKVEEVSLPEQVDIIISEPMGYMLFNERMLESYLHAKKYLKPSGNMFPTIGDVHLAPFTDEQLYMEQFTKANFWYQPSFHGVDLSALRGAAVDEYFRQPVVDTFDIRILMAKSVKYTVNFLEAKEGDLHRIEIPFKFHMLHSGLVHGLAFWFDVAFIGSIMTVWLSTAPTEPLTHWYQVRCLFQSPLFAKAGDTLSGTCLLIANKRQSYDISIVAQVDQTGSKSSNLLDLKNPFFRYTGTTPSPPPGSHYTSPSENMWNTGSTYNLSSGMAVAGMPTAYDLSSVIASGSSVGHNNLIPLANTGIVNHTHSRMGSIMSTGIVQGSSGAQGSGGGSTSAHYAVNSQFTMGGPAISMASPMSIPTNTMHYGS

PRMT5/MEP50 complex = PRMT5/MEP50 complex (Homo sapiens, UniProt O14744); test: Inhibition of PRMT5/MEP50 (unknown origin) using biotin-labeled histone H4-20 peptide as substrate incubated for 8 mins in presence of [3H]-SAM cofactor by scintillation proximity assay; type: protein-complex assay
PRMT5/MEP50 complex, sequence (O14744 whole entry): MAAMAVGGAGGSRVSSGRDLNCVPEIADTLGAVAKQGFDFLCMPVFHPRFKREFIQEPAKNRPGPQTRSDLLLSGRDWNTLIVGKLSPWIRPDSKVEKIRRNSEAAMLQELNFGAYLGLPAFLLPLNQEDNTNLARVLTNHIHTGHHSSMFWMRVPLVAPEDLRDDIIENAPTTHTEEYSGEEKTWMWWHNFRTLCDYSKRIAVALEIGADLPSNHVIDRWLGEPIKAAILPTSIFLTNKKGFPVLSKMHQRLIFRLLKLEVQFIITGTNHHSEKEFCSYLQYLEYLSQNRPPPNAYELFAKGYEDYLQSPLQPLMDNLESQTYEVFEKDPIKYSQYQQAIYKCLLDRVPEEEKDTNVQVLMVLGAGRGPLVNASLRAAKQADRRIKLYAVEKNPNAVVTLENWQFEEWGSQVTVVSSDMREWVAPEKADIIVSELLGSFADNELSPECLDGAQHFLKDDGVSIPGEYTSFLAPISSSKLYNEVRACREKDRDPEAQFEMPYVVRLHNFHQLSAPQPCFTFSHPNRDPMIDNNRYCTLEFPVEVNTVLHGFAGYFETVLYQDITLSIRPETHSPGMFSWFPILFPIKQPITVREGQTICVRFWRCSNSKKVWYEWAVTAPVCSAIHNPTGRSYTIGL
PRMT5/MEP50 complex, sequence (Q9BQA1 whole entry, further chain): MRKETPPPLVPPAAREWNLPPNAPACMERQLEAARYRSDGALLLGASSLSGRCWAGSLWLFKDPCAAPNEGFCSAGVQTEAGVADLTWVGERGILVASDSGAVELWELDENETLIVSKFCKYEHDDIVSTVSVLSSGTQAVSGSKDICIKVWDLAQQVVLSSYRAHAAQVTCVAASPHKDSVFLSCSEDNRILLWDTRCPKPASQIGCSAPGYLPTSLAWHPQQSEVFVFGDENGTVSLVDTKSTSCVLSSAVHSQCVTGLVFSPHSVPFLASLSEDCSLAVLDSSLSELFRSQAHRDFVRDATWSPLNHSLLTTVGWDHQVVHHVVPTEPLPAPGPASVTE
Summary of the method: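 Part of a methyltransferase selectivity panel. Test compound was serially diluted into a mixture of enzyme, [3H]-SAM cofactor and substrate. Methylated substrate was quantified by scintillation proximity assay. Reactions were held at initial-rate conditions with substrate turnover under 10%, and substrate concentrations were near Km.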

[4] = target: Protein arginine N-methyltransferase 6 (Homo sapiens, UniProt Q96LA8); test: Inhibition of PRMT6 (unknown origin) using biotin-labeled SMD1 as substrate incubated for 30 mins in presence of [3H]-SAM cofactor by scintillation proximity assay
Protein arginine N-methyltransferase 6, sequence (Q96LA8 whole entry): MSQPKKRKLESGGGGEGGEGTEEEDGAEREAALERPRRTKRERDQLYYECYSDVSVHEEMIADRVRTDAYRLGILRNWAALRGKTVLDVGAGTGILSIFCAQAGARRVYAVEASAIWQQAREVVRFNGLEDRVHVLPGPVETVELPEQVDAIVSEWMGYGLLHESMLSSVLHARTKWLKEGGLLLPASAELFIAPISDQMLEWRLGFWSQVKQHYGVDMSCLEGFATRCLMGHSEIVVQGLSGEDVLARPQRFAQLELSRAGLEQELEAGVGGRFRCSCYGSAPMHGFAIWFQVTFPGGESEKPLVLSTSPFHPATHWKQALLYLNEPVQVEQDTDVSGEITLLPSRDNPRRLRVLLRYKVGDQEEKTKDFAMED

[5] = target: T2, Protein arginine N-methyltransferase 7 (Homo sapiens, UniProt Q9NVM4); test: Inhibition of recombinant GST-tagged PRMT7 (unknown origin) expressed in Escherichia coli using biotin-labeled SMD1 as substrate incubated for 120 mins in presence of [3H]-SAM cofactor by scintillation proximity assay; summary of the method: as §1
T2 sequence (Q9NVM4 whole entry): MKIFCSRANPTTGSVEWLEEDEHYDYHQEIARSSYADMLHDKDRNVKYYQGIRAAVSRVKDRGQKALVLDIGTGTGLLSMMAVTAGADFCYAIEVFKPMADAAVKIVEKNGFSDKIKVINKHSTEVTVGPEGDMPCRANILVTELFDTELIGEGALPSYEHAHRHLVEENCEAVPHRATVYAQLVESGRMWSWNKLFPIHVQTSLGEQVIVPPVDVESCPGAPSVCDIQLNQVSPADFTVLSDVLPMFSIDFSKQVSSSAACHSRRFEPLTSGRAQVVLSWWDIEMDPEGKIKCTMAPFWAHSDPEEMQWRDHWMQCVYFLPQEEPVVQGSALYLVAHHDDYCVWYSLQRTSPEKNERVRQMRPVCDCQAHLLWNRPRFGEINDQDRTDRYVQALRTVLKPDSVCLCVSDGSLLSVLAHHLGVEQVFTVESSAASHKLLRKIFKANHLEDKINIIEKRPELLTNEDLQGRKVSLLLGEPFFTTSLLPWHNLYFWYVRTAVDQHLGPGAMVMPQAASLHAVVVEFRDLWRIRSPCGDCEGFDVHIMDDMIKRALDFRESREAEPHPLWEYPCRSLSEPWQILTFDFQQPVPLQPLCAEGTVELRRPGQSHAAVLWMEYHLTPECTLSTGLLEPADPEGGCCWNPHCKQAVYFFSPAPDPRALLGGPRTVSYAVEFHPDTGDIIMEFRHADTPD

[6] = target: Protein arginine N-methyltransferase 8 (Homo sapiens, UniProt Q9NR22); test: Inhibition of recombinant His-tagged human PRMT8 expressed in Escherichia coli BL21 (DE3) using biotin-labeled histone H4-20 peptide as substrate incubated for 8 mins in presence of [3H]-SAM cofactor by scintillation proximity assay; summary of the method: as §1
Protein arginine N-methyltransferase 8, sequence (Q9NR22 whole entry): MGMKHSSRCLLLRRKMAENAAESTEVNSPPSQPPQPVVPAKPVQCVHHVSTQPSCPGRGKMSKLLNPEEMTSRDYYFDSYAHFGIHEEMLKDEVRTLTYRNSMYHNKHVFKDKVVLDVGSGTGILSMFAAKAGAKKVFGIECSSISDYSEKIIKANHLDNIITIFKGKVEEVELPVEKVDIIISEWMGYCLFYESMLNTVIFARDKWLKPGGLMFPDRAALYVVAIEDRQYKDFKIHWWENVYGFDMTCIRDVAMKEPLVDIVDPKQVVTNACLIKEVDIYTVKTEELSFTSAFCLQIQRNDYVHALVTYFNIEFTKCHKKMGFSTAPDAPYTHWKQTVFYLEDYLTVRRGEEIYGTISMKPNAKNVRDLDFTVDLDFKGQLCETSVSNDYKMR

[7] = target: T3, Histone-lysine N-methyltransferase EHMT2 (Homo sapiens, UniProt Q96KQ7); test: Inhibition of recombinant His-tagged human G9a expressed in Escherichia coli BL21 (DE3) using biotin-labeled histone H3-20 peptide as substrate incubated for 30 mins in presence of [3H]-SAM cofactor by scintillation proximity assay; summary of the method: as §1
T3 sequence (Q96KQ7 whole entry): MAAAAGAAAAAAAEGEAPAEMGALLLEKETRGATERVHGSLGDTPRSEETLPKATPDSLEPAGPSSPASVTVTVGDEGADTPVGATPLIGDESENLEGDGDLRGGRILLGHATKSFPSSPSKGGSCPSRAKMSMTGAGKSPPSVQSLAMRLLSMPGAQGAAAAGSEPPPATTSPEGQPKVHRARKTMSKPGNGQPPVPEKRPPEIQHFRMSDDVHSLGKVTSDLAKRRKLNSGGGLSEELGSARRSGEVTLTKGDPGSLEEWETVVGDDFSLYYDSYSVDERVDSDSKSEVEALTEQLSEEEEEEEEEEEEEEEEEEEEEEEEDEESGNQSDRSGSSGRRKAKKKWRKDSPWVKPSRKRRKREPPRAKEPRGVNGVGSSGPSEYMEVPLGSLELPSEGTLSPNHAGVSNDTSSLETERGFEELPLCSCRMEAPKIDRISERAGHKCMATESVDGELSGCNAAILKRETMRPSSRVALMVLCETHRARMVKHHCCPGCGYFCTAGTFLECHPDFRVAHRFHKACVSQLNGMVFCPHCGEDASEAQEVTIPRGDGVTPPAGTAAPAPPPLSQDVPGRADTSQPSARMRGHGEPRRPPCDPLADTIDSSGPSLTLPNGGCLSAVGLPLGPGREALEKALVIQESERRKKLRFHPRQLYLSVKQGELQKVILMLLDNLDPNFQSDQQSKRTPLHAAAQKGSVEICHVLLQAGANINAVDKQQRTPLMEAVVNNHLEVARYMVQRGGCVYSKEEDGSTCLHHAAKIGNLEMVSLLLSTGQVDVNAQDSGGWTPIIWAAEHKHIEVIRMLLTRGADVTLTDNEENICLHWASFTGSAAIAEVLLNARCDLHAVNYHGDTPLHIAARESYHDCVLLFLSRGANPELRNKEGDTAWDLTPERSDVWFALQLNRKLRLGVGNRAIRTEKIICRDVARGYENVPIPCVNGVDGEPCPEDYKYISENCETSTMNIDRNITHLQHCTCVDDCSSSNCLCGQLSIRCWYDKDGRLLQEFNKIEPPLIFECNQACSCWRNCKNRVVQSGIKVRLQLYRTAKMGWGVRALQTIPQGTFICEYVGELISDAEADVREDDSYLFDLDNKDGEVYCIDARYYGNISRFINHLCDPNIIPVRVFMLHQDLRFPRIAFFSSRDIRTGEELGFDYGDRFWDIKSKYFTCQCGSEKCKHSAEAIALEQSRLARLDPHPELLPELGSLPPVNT

Protein arginine N-methyltransferase 1, sequence (Q99873 whole entry): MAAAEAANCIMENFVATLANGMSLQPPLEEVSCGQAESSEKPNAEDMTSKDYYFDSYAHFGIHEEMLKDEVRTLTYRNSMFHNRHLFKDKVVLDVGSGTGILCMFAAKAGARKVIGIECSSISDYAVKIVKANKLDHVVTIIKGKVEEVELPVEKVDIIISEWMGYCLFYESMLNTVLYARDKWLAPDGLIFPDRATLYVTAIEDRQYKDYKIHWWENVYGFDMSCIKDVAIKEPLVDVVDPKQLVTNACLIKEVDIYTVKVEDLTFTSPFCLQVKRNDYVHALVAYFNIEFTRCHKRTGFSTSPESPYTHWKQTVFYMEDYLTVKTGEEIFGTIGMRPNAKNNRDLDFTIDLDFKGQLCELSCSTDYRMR

O=C(Nc1ccc(C2=NCCN2)cc1)c1cc2ccc(C3=NCCN3)cc2o1
IC50 [1]: > 100 µM

N=C(N)c1ccc2[nH]c(/C=C/c3cc4cc(C(=N)N)ccc4o3)cc2c1
IC50 [1]: 7.7 µM

C(=C/c1cc2ccc(C3=NCCN3)cc2o1)/c1cc2cc(C3=NCCN3)ccc2[nH]1
IC50 [1]: 7.9 µM

CNCC(=O)NC1=CC2C(=O)c3ccc(NC(=O)CNC)cc3C(=O)C2C=C1 (stereo not given)
IC50 [2]: 11.6 µM
IC50 [3]: 12.4 µM
IC50 (PRMT5/MEP50 complex): > 500 µM
IC50 [4]: 84.5 µM
IC50 [5]: 288 µM
IC50 [6]: 43.7 µM
IC50 [7]: > 1000 µM

Nc1nc(N)c2nc3c(ccc4ccccc43)nc2n1
IC50 [2]: 55.7 µM
IC50 [3]: 9.1 µM
IC50 (PRMT5/MEP50 complex): 62.1 µM
IC50 [4]: 62.9 µM
IC50 [5]: 126 µM
IC50 [6]: 167 µM
IC50 [7]: 81.5 µM

C(=C/c1cc2ccc(C3=NCCN3)cc2o1)/c1cc2ccc(C3=NCCN3)cc2[nH]1
IC50 [1]: 7.6 µM

N=C(N)c1ccc2sc(/C=C/c3cc4ccc(C(=N)N)cc4o3)cc2c1
IC50 [1]: 16.5 µM

N=C(N)c1ccc2cc(CCc3cc4ccc(C(=N)N)cc4o3)[nH]c2c1
IC50 [1]: > 10 µM

O=C(Nc1ccc(C2=NCCN2)cc1)c1cc2cc(C3=NCCN3)ccc2o1
IC50 [1]: > 100 µM

N=C(N)c1ccc(NC(=O)c2cc3cc(C(=N)N)ccc3o2)cc1
IC50 [1]: > 100 µM

c1cc2cc(-c3ccc4oc(C5=NCCN5)cc4c3)[nH]c2cc1C1=NCCN1
IC50 [2]: 19 µM
IC50 [3]: 155 µM
IC50 (PRMT5/MEP50 complex): > 500 µM
IC50 [4]: 12.9 µM
IC50 [5]: 248 µM
IC50 [6]: 60.1 µM
IC50 [7]: 39.7 µM

CNC(=N)N/N=C(/C)c1ccc2oc3ccc(/C(C)=N/NC(=N)NC)cc3c2c1
IC50 [1]: 6.9 µM
IC50 [2]: 8.2 µM
IC50 [3]: 15.5 µM
IC50 (PRMT5/MEP50 complex): 18.9 µM
IC50 [4]: 6.01 µM
IC50 [5]: 23.3 µM
IC50 [6]: 17.6 µM
IC50 [7]: 4.7 µM

C1=C(/C=C/c2ccc3cc(C4=NCCN4)[nH]c3c2)Cc2cc(C3=NCCN3)ccc21
IC50 [1]: 5 µM

C(=C\c1cc2ccc(C3=NCCN3)cc2[nH]1)/c1cc2ccc(C3=NCCN3)cc2[nH]1
IC50 [1]: 6.2 µM

N=C(N)c1ccc(-c2ccc(-c3ccc(C(=N)N)cc3)o2)cc1 [FURAMIDINE]
IC50 [1]: 8.9 µM

C(=C\c1cc2ccc(C3=NCCN3)cc2[nH]1)/c1ccc(Oc2ccc(C3=NCCN3)cc2)cc1
IC50 [1]: 16.3 µM

N=C(N)c1ccc(NC(=O)c2cc3ccc(C(=N)N)cc3o2)cc1
IC50 [1]: > 100 µM

N=C(N)c1ccc2[nH]c(/C=C/c3cc4ccc(C(=N)N)cc4o3)cc2c1
IC50 [1]: 7.5 µM

N=C(N)c1ccc(/C=C/c2cc3cc(C(=N)N)ccc3o2)cc1
IC50 [1]: 10 µM

N=C(N)c1ccc2cc(/C=C/c3cc4ccc(C(=N)N)cc4o3)[nH]c2c1
IC50 [1]: 2.4 µM
